Insulin prom up = MIN6 insulin promoter up-regulation; MIN6 insulin promoter-GFP reporter, high-content imaging; active compounds read high; z-score at 5 µM; 190,000 tested, 0.3% active;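 active = z-score above 3 at 5 µM with at least 500 cells counted in the well; inconclusive = wells under 500 cells, flagged as cytotoxic or low count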
Autophagy mod = autophagy modulation, high-content screen; calls only at 10 µM (by protocol); 190,000 tested, 0.98% active; MEF GFP-LC3 puncta imaging; test concentration mostly 10 µM;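 active = percentage of spot-positive cells more than 3 SD above its plate mean, without a fluorescence outlier flag or 80% toxicity; inconclusive = no clear call, values can overlap the other calls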
MT stabilizer = microtubule stabilizers in HeLa cells | HeLa tubulin immunostaining HCS, 24 h; share of cells brighter than vehicle mean+2SD | % tubulin-high responders, % at 10 µM | 200,000 tested, 0.83% active | AID 2205;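 active = plate Z-score above 3 for both tubulin-high and condensed-nucleus cell shares, with cell loss under 80%, at 10 µM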;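 also: anti alpha tubulin signal scored within the nucleus-defined area of each cell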
bCat nuc transl = modulators of beta-catenin nuclear translocation; HeLa beta-catenin nuclear translocation, immunofluorescence imaging; AID 1665; nuclear translocation activity, % at 5 µM; 190,000 tested, 0.3% active;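 active = nuclear translocation activity above 50% at 5 µM, with a well cell count of 50 or more; inconclusive = wells under 50 cells across six images, flagged as toxic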;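 also: per-cell ratio of nuclear to cytoplasmic median beta-catenin stain intensity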
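Read-out: Nuclear/cytoplasmic beta-catenin signal ratio, % activation | Assay system: Human HeLa cell line | Times: 24 h compound exposure at 37°C, 5% CO2 | Signal: Fluorescence imaging of beta-catenin antibody stain plus DAPI | Dosing: 5 µM primary, 0.02–20 µM confirmation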
Dynein cargo inh = dynein cargo transport inhibition; 3617.4 mouse cells, GR-EGFP nuclear translocation imaging; test concentration mostly 20 µM; stimulated with dexamethasone, 1 µM; active compounds read low; 220,000 tested, 0.47% active; z-score, hits read low;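 active = plate z-score of nuclear minus cytoplasmic receptor signal below a set negative limit, without overly bright fluorescence or cell loss, cut at about -3.5 in these data, passing the limit was not always enough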;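 also: z-score of nuclear minus cytoplasmic ring GR-EGFP intensity difference per well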
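Schedule: 48 h induction, then 1 h compound, then 30 min agonist, 37 °C. Buffer or medium: tetracycline-free induction medium containing charcoal-stripped FBS. Reagent: 1.0 µM final dexamethasone stimulus. Evaluation: nuclear versus cytoplasmic GR-EGFP signal, averaged per well. Signal: high-content fluorescence imaging after fixation.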
Large screens that a line does not name were inactive. This is a sample that favours compounds with a hit; in the whole collection about 2.3% have one here.

O=C(/C(=C\c1ccccc1)c1nc2ccccc2[nH]1)c1ccc(Cl)cc1	MT stabilizer 22
CCOC(=O)c1c(C)[nH]c(C(=O)OCC(=O)Nc2cc(C)ccc2OC)c1C	Autophagy mod active
O=C(CSc1n[nH]c(=O)n1-c1ccc2c(c1)OCCO2)Nc1ccccc1	none (no result: Insulin prom up, Autophagy mod, MT stabilizer)
CC(C)(C)c1ccc(Oc2ncccc2NC(=O)c2cccs2)cc1	none (no result: Autophagy mod, MT stabilizer)
O=C(O)CCCCCN1C(=O)/C(=C\c2ccc(-c3ccc(Cl)cc3)o2)SC1=S	Insulin prom up 4.23 (no result: Autophagy mod, MT stabilizer)
CCC(C)N1C(=O)/C(=C/c2c(NCCCOC(C)C)nc3c(C)cccn3c2=O)SC1=S (centres undefined)	Autophagy mod inconclusive (no result: Insulin prom up)
O=C(SCC(O)C(O)CS)c1cccs1 (centres undefined)	none (no result: Autophagy mod, MT stabilizer)
CCN(CC)CCCNC(=O)c1sc2nc(-c3ccc(F)cc3)cn2c1C	Autophagy mod active (no result: bCat nuc transl)
CCCCCCCCCn1c2c(c(=N)c3c1CCC3)CCCC2	MT stabilizer 26
Cc1cc(C)n(C(=O)c2c([N+](=O)[O-])c(C)nn2C)n1	none
CC(=O)c1cc2c(cc1NS(=O)(=O)c1ccc3c(c1)OCCO3)OCO2	none
O=c1[nH]c(CN2CCN(c3ccccc3)CC2)nc2scc(-c3ccccc3)c12	MT stabilizer 19.9 (no result: bCat nuc transl)
CCC(CC)c1nc(C#N)c(NCc2ccccc2)o1	MT stabilizer 15.3
CC1CC(C)CN(C(=O)c2cccc3c2-c2ccccc2C3=O)C1 (centres undefined)	Insulin prom up 4 (no result: Autophagy mod, MT stabilizer)
CCc1cccc(NC(=O)c2ccc(CNc3c(N4CCCC4)c(=O)c3=O)cc2)c1	none (no result: Autophagy mod, MT stabilizer)
Cc1ccc(S(=O)(=O)N2CCN(CC(=O)N/N=C\c3ccc(Cl)c([N+](=O)[O-])c3)CC2)cc1	none
CCS(=O)(=O)CCSc1nc(C)cc(C)n1	none
COC(=O)c1ccccc1C(=O)N1CCCC(CCC(=O)NCc2ccc(F)c(F)c2)C1 (centres undefined)	none
CCN(CC)c1ccc(/C=N/NC(=O)c2ccco2)c(O)c1	none (no result: Autophagy mod, MT stabilizer)
COc1ccc(NS(=O)(=O)c2cc(C)ccc2C)cc1	MT stabilizer 59
CN(C)CCn1c(=O)n(-c2cccc(Cl)c2)c(=O)c2c3c(sc21)CCCCC3	none (no result: Autophagy mod, MT stabilizer)
O=C(CSc1nc(-c2ccccc2)c(-c2ccccc2)[nH]1)NCc1ccco1	none (no result: Insulin prom up, bCat nuc transl)
CC(C)C(NC(=O)c1ccccc1F)C(=O)Nc1nccs1 (centres undefined)	none
COC(=O)CSc1nc(C)cc(C(F)(F)F)c1C#N	none
O=C(CN1CCc2ccccc21)NN1CC(=O)N(c2ccc(Cl)cc2)CC1=O	none (no result: Autophagy mod, MT stabilizer)
CCOc1ccc2[nH]c(=O)c(CN(Cc3cccs3)Cc3nnnn3C(C)(C)C)cc2c1	MT stabilizer 33
Clc1ccc2c(c1)C(C1=NCCN1)c1ccccc1CS2 (centres undefined)	MT stabilizer 24 (no result: bCat nuc transl)
Cc1ccc(C)c(N(CC(=O)N/N=C/c2ccc(-c3ccc([N+](=O)[O-])cc3)o2)S(=O)(=O)c2ccccc2)c1	Autophagy mod active
COc1cccc2cc(C(C)OC(=O)Nc3ccc(C)cc3)oc12 (centres undefined)	none
CCCCC(=O)N1C/C=C\C(c2ccc(OC)cc2)N(Cc2ccc(F)cc2)C(=O)C1 (centres undefined)	none (no result: Autophagy mod, MT stabilizer)
CCOc1ccc2[nH]c(=O)c(CN(CC3COCCO3)C(=O)c3ccc(C)cc3)cc2c1 (centres undefined)	none
Cc1ccccc1NC(=O)N1c2ccccc2CC1C (centres undefined)	none (no result: Insulin prom up)
COc1ccc(-n2c(COc3cccc4cccnc34)nnc2SCC(=O)O)cc1	none
C=CCN(c1ccccc1)S(=O)(=O)c1cccc(C(=O)OCC(=O)NCCOC)c1	none (no result: Autophagy mod, MT stabilizer)
Cc1ccc(/C=C2/NC(=O)N(c3ccccc3)C2=O)o1	none
Cc1nc2cc(C(=O)NCc3cccnc3)ccc2n1-c1ccc(F)cc1F	none
CCOc1ccc(/C(C)=N/N2C(=O)C(CC(=O)Nc3ccc(OC)cc3[N+](=O)[O-])SC2=Nc2cccc(C)c2C)cc1 (centres undefined)	none
COc1ccc2[nH]c(=O)c(CN(Cc3cccs3)Cc3nnnn3C(C)(C)C)cc2c1	none
COC(=O)c1c(NC(=O)CC2Sc3ccc(C(F)(F)F)cc3NC2=O)sc(C)c1C (centres undefined)	none
Cc1ccc(C(=O)N2CCN(c3ccccc3)CC2)cc1C	none
COc1ccc(NC2=CC(=O)CC(c3ccccc3)C2)c(OC)c1 (centres undefined)	MT stabilizer 32, bCat nuc transl 82
CCOC(=O)C1CCCN(C(=O)c2ccc(Cn3c(=S)[nH]c4cc(C(=O)OC)ccc4c3=O)cc2)C1 (centres undefined)	MT stabilizer 18 (no result: bCat nuc transl)
CCOC(=O)C1=C(c2ccccc2)ON(C)C1c1ccccc1 (centres undefined)	none
Cc1cc(C(=O)CN2C(=O)c3ccccc3C2=O)c(C)n1Cc1cccs1	none (no result: Insulin prom up)
CCCCC(=O)c1ccc(O)cc1	none
CCOc1ccc(NC(=O)CN(c2ccc([N+](=O)[O-])cc2)S(=O)(=O)c2ccccc2)cc1	MT stabilizer 14.1
CCC(C)(C(=O)NC1CCCCC1)N(C(=O)c1ccccn1)c1ccccc1 (centres undefined)	none (no result: bCat nuc transl)
COc1ccc(C(C)C)cc1S(=O)(=O)n1cnc(C)c1	MT stabilizer 18 (no result: Insulin prom up, bCat nuc transl)
CN(C)C(CNC(=O)CNC(=O)c1ccc(Br)cc1)c1ccccc1 (centres undefined)	none
N#Cc1c(C(F)(F)F)cc(-c2ccco2)nc1SCc1ccncc1	none
CCOC(=O)c1c(C)[nH]c(C(=O)N/N=C/c2ccc(Br)cc2)c1C	bCat nuc transl 121
C/C(CC(=O)NCc1ccco1)=N\NC(=O)COc1ccc(Cl)cc1Cl	bCat nuc transl 59.3
O=[N+]([O-])c1cc([N+](=O)[O-])c2c(=Nc3ccccc3)n(-c3ccccc3)n(O)c2c1	none
COc1cc(C)c(Cl)cc1S(=O)(=O)n1cnc(C)c1	none (no result: bCat nuc transl)
COc1ccc(CN2C3CCCC2CC(NC(=O)/C=C/c2ccccc2)C3)cc1 (centres undefined)	Autophagy mod active
Cc1ccc(S(=O)(=O)CCSc2nc(C)cc(C(F)(F)F)c2C#N)cc1	Autophagy mod active (no result: Insulin prom up)
COC(=O)CCC(=O)NC(=S)Nc1sc(C)c(C)c1C(N)=O	MT stabilizer 21.2
CCCC/C(O)=C1\C(=O)CC(C)(C)CC1=Nc1ccccc1OC	none (no result: Insulin prom up)
CC1=C(C)C(=O)NC(Nc2nc(C)c3cc(C)cc(C)c3n2)N1 (centres undefined)	Autophagy mod active (no result: Insulin prom up, bCat nuc transl)
CN=C1SC(C(=O)Nc2ccccc2Cl)CC(=O)N1c1ccc(OC(F)(F)Cl)cc1 (centres undefined)	none
COc1ccc(NC(=O)N2CCN(S(C)(=O)=O)CC2)c(OC)c1	none
Cc1c(C(=O)C(=O)N2c3ccccc3CC2C)c2ccccc2n1C (centres undefined)	MT stabilizer 16.8
Cc1ccc(C(=O)CSC2=C(C#N)C(c3ccco3)C3=C(CCCC3=O)N2)cc1 (centres undefined)	MT stabilizer 20.4, bCat nuc transl 129.7
Cc1ccc(NC(=O)CCSCCC(=O)Nc2ccc(C)c(C)c2)cc1C	none
CCOC(=O)c1c(NC(=O)Cn2ccsc2=N)sc(C)c1C	none
CS(=O)(=O)Nc1cccc(C2=NN(S(C)(=O)=O)C(c3ccc4c(c3)OCO4)C2)c1 (centres undefined)	MT stabilizer 17.0
COCC(=O)N(Cc1ccco1)c1nnc(C2CCOC2)s1 (centres undefined)	Autophagy mod active (no result: bCat nuc transl)
COc1cc2c(cc1OC)C(c1cccs1)N(C(=O)c1cccnc1)CC2 (centres undefined)	MT stabilizer 16.7, bCat nuc transl 52.6
O=C(NNC(=O)C(Cl)Cl)c1cnn(-c2ccccc2)c1C(F)(F)F	none (no result: Autophagy mod, MT stabilizer)
C=CCCC(=O)Nc1nc(C)c(-c2csc(Nc3cc(Cl)ccc3OC)n2)s1	MT stabilizer 54
O=Cc1ccccc1OCCOc1ccccc1C=O	Autophagy mod active (no result: Insulin prom up, bCat nuc transl)
COc1cc(OC)c(C2=NOC(C(=O)NCc3ccc4c(c3)OCO4)C2)cc1Cl (centres undefined)	MT stabilizer 23.1 (no result: bCat nuc transl)
C=CCNC(=O)N[C@@H](Cc1ccccc1)C(=O)OC	none (no result: Autophagy mod, MT stabilizer)

Bioassay records from PubChem.
